Format in all cases: cell-based
One series concerns human lymphocytes. The series can be described thus: Comet assay. In a few lines: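 Freshly isolated human lymphocytes from fresh blood were exposed to test compound at 40–0.078 μg/mL. Controls were 20% DMSO (positive) and normal saline (negative). Cells in low-melting agarose went onto slides precoated with normal-melting agarose, then cold lysis overnight, alkaline unwinding at pH >13, and electrophoresis for 30 min at 300 mA, 24 V. Slides were neutralised at pH 7.5 and ethidium bromide-stained. Tail length and head diameter were scored by fluorescence microscopy, damage index by formula, reported as mean ± SD of 3–5 experiments.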

Another series concerns MCF-7 cell line. The series can be described thus: MTT assay, anticancer activity on MCF-7 cell line. To be noted: Homo sapiens, MCF7, 48 h.
For a further series, the system named is Vero cell line. The series can be described thus: MTT assay, cytotoxicity on Vero. The following applies: Chlorocebus sabaeus, 48 h, read-out: IC50 Vero cell line.

≈ marks a conversion by molar mass, not a printed value.

In the series on human lymphocytes (positive control, 20%), `C[S+](C)[O-]` [20% DMSO, Dimethyl sulfoxide] returned a damage index of 45, a fragmentation % of 100% and a genetic damage index of 1.8.
In the case of `COc1cc(/C=C/C(=O)CC(=O)/C=C/c2ccc(O)c(OC)c2)ccc1O` [curcumin], the IC50 in the series with MCF-7 cell line (read-out: IC50 MCF7 cell line) was 11.5 µg/mL (≈ 31.1 µM); in the series with Vero cell line, 23.2 µg/mL (≈ 63 µM). In addition, the inhibition at 40 µg/mL with MCF-7 cell line (read-out: percentage inhibition against MCF7 cell line) amounted to 64%. In addition, the damage index with human lymphocytes (0.078 μg/mL), in the series on human lymphocytes (0.156 μg/mL), in the series on human lymphocytes (0.3125 μg/mL), with human lymphocytes (0.625 μg/mL), in the series on human lymphocytes (1.25 μg/mL) and in the series with human lymphocytes (2.5 μg/mL) was 0 in each case. Besides, the damage index is 0 with human lymphocytes (5 μg/mL), 1 with human lymphocytes (10 μg/mL), 2 with human lymphocytes (20 μg/mL) and 3 in the series on human lymphocytes (40 μg/mL). The fragmentation % in the series with human lymphocytes (0.078 μg/mL), with human lymphocytes (0.156 μg/mL), in the series on human lymphocytes (0.3125 μg/mL), with human lymphocytes (0.625 μg/mL), in the series on human lymphocytes (1.25 μg/mL) and in the series with human lymphocytes (2.5 μg/mL) was 0% in each case. For the same compound, the fragmentation % with human lymphocytes (5 μg/mL) is on record as 0%; in the series with human lymphocytes (10 μg/mL), 4%; in the series with human lymphocytes (20 μg/mL), 8%; in the series with human lymphocytes (40 μg/mL), 12%. The genetic damage index in the series on human lymphocytes (0.078 μg/mL), in the series on human lymphocytes (0.156 μg/mL), in the series on human lymphocytes (0.3125 μg/mL), with human lymphocytes (0.625 μg/mL), with human lymphocytes (1.25 μg/mL) and in the series on human lymphocytes (2.5 μg/mL) was 0 throughout. Moreover, the genetic damage index with human lymphocytes (5 μg/mL) worked out at 0; in the series on human lymphocytes (10 μg/mL), 0.04; with human lymphocytes (20 μg/mL), 0.08; in the series on human lymphocytes (40 μg/mL), 0.12. Also, the “mean tail length n = 25” value amounted to 0.36 ± 0.47 with human lymphocytes (0.078 μg/mL); 0.46 ± 0.38 in the series on human lymphocytes (0.156 μg/mL); 0.57 ± 0.22 in the series with human lymphocytes (0.3125 μg/mL); 0.54 ± 0.28 in the series on human lymphocytes (0.625 μg/mL); 0.68 ± 0.35 with human lymphocytes (1.25 μg/mL); 0.68 ± 0.74 with human lymphocytes (2.5 μg/mL). For the same compound, the “mean tail length n = 25” value in the series with human lymphocytes (5 μg/mL) was determined as 1.14 ± 0.72; in the series on human lymphocytes (10 μg/mL), 1.28 ± 0.28; in the series on human lymphocytes (20 μg/mL), 1.31 ± 0.74; in the series with human lymphocytes (40 μg/mL), 1.86 ± 0.73.
